Test results reported in ChEMBL document CHEMBL5230175, “The war on hTG2: warhead optimization in small molecule human tissue transglutaminase inhibitors” (RSC Med Chem, 2023).
pKi: −log10 of the molar value.

What was measured:
[1] = biological target: T1, Protein-glutamine gamma-glutamyltransferase (Homo sapiens) (UniProt P21980); assay: Inhibition of human recombinant tissue transglutaminase expressed in Escherichia coli using Cbz-Glu-(gamma-p-nitrophenylester)Gly (AL5) as substrate assessed as substrate hydrolysis by measuring Kinact incubated for 20 mins by colorimetric analysis
T1 sequence (whole entry): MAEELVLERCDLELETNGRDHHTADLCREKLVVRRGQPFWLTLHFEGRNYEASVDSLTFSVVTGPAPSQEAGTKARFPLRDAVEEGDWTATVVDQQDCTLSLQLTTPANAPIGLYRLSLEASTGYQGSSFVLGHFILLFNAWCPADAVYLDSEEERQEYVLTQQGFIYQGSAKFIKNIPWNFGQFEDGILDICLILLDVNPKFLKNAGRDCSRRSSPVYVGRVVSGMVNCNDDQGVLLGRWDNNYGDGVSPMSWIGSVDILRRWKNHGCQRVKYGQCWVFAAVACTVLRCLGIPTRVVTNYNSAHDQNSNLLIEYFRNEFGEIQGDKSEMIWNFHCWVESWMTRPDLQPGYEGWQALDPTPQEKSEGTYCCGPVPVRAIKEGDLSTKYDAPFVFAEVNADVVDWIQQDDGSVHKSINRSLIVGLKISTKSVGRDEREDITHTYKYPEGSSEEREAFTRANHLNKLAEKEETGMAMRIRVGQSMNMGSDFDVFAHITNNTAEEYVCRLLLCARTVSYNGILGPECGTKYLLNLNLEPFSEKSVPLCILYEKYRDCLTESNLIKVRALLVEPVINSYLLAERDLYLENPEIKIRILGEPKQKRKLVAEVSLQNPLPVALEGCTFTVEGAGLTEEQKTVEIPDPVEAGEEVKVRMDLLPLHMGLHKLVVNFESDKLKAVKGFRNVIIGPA

[2] = biological target: T1, Protein-glutamine gamma-glutamyltransferase (Homo sapiens); assay: Irreversible inhibition of human recombinant tissue transglutaminase expressed in Escherichia coli using Cbz-Glu-(gamma-p-nitrophenylester)Gly (AL5) as substrate assessed as substrate hydrolysis by measuring Kinact/Ki ratio by linear regression analysis
How it was run: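 For TG2/AL5 under Kitz–Wilson conditions (100 μM AL5, pH 6.9 MOPS, 25 °C, 405 nm), kinact/KI was taken from simple linear regression of kobs against corrected inhibitor concentration at the lowest inhibitor concentrations.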

[3] = biological target: T2, Protein-glutamine gamma-glutamyltransferase (Homo sapiens, UniProt P21980); assay: Irreversible inhibition of human recombinant tissue transglutaminase expressed in Escherichia coli using Cbz-Glu-(gamma-p-nitrophenylester)Gly (AL5) as substrate assessed as substrate hydrolysis by measuring KI incubated for 20 mins by colorimetric analysis
T2 sequence (P21980 whole entry): T1 sequence (whole entry)

[4] = biological target: T1, Protein-glutamine gamma-glutamyltransferase (Homo sapiens); assay: Irreversible inhibition of human recombinant tissue transglutaminase expressed in Escherichia coli using Cbz-Glu-(gamma-p-nitrophenylester)Gly (AL5) as substrate assessed as substrate hydrolysis by measuring Kinact/Ki ratio incubated for 20 mins by colorimetric analysis
[5] = biological target: T3, Coagulation factor XIII A chain (Homo sapiens) (UniProt P00488); assay: Reversible inhibition of human factor XIIIa using peptidic FRET-quenched probe A101 as substrate by fluorescence based assay relative to control; conditions: concentration not given here
T3 sequence (whole entry): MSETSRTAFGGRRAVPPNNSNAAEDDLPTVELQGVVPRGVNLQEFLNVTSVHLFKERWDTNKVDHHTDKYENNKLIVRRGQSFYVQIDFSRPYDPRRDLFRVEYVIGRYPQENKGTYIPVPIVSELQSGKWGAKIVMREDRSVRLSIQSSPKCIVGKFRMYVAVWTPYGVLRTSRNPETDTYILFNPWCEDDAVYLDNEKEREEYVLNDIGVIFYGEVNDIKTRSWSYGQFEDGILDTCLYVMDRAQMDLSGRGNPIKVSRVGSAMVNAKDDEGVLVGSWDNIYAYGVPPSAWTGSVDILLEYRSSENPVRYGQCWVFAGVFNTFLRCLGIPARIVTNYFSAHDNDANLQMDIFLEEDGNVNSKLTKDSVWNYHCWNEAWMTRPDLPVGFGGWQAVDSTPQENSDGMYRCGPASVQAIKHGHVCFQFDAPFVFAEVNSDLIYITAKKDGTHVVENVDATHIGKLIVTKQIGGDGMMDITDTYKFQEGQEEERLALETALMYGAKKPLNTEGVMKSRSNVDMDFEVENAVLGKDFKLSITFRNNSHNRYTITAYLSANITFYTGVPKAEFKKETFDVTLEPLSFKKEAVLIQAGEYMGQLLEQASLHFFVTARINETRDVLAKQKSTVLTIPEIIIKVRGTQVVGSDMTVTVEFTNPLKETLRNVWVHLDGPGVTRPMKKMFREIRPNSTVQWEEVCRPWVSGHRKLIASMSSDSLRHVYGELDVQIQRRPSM

[6] = Metabolic stability in pooled cryopreserved human hepatocytes assessed as half-life at 1 uM measured upto 120 mins by LC-MS/MS analysis; type: ADME, cell-based, Hepatocyte
How it was run: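 Samples were taken at 0, 5, 15, 30, 60 and 120 min, acetonitrile-quenched with internal standard, and analysed by LC-MS/MS. Half-life came from exponential decay of the parent/IS ratio relative to T = 0.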

[7] = Metabolic stability in human whole blood assessed as half-life at 1 to 5 uM measured upto 120 mins by LC-MS/MS analysis; type: ADME, tissue-based; conditions: dose 1-5 µM
How it was run: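 Pooled human whole blood (K3-EDTA) was spiked to 1 or 5 μM compound. Aliquots taken at 0, 15, 30, 60 and 120 min were quenched in acetonitrile with 0.1% formic acid and internal standard, then analysed by LC-MS/MS. Percent parent remaining is the peak-area ratio versus T = 0; half-life comes from an exponential decay fit.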

[8] = biological target: T1, Protein-glutamine gamma-glutamyltransferase (Homo sapiens); assay: Irreversible inhibition of human TG2 using Cbz-Glu-(gamma-p-nitrophenylester)Gly (AL5) as substrate assessed as substrate hydrolysis by measuring observed binding constant incubated for 20 mins by colorimetric assay
[9] = GSH reactivity in aqueous buffer assessed as GSH adduct formation by measuring corrected intrinsic second order rate constant (K2 corrected) by HPLC analysis; type: physicochemical
How it was run: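 GSH stock diluted to final 15 mM in aqueous buffer (pH 8.0 used, 7.4 too slow), reaction started with inhibitor at final 0.5 mM, 2% v/v DMSO. Incubated at 22 °C and aliquots taken over at least 5–6 half-lives. HPLC with UV 214/254 nm tracked adduct growth and inhibitor loss, fitted mono-exponentially to give pseudo-first-order kobs. kobs was divided by [thiol] and then by the thiolate fraction (pKa 8.7) to give kcorr2. Run in duplicate.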

[10] = biological target: T4, Protein-glutamine gamma-glutamyltransferase K (Homo sapiens) (UniProt P22735); assay: Irreversible inhibition of human TG1 using Cbz-Glu-(gamma-p-nitrophenylester)Gly (AL5) as substrate assessed as substrate hydrolysis by measuring observed binding constant incubated for 100 mins by colorimetric assay
T4 sequence (whole entry): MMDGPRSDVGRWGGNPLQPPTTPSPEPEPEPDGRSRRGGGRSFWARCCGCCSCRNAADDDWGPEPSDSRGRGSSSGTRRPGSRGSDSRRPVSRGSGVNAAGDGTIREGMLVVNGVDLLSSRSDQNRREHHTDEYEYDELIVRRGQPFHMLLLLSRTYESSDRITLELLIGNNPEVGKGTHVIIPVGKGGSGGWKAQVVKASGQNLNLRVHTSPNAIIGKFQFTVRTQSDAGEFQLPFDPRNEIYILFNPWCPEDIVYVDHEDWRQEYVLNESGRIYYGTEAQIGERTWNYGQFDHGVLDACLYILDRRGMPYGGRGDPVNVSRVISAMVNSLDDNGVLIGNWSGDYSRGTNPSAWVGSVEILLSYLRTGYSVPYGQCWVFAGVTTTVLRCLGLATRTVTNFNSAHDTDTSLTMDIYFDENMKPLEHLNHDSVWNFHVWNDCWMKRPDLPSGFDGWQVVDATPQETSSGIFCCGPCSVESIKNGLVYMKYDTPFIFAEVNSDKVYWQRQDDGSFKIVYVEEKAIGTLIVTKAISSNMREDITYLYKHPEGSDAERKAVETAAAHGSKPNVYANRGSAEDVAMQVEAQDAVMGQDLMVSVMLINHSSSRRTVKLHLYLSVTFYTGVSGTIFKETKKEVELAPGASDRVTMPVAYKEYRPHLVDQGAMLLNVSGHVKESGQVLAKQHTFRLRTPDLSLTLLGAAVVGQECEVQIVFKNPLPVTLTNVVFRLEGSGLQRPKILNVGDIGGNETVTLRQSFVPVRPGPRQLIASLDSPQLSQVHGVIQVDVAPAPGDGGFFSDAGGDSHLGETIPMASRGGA

[11] = Ratio of Kinact/Ki for inhibition of human tissue transglutaminase assessed as substrate hydrolysis to corrected second order rate constant (K2 corrected) for GSH reactivity in aqueous buffer assessed as GSH adduct formation; type: physicochemical
[12] = biological target: T2, Protein-glutamine gamma-glutamyltransferase; assay: Reversible inhibition of human recombinant tissue transglutaminase expressed in Escherichia coli using Cbz-Glu-(gamma-p-nitrophenylester)Gly (AL5) as substrate assessed as substrate hydrolysis by measuring Ki incubated for 20 mins by colorimetric analysis
How it was run: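 For TG2 reversible inhibition, the same AL5 colorimetric assay (MOPS pH 6.9, 7.5 mM CaCl2, 0.25 μM TG2, 405 nm) was run at 100 and 50 μM AL5. Initial rates were taken over the first 10% conversion of the uninhibited control, and 1/v0 was plotted against [I] in a Dixon plot; Ki came from the intersection of the lines.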

Row | Compound | Kinact [1] [min⁻¹] | Ratio [2] | pKi [3] | Ratio [4] | inhibition [5] [%] | half-life at 1 µM [6] [h] | half-life at up to 5 µM [7] [h] | K [8] [min⁻¹] | K [9] | K [10] [min⁻¹] | Ratio [11] | pKi [12]
1 | O=C(CN=C=S)N1CCN(C(=O)C23CC4CC(CC(C4)C2)C3)CC1 | 0.23 | 17.7 10^3/M/min | 5.05 | 26.3 10^3/M/min | – | – | – | – | – | – | – | –
2 | C=C(Cl)C(=O)NCC(=O)N1CCN(C(=O)C23CC4CC(CC(C4)C2)C3)CC1 | 7.28 | 3140 10^3/M/min | 5.63 | 3130 10^3/M/min | 76 | 1.53 | 0.533 | 0.509 | 59.387 10^-3/M/min | 0.022 | 0.053 | –
3 | [N-]=[N+]=CC(=O)NCC(=O)N1CCN(C(=O)C23CC4CC(CC(C4)C2)C3)CC1 | 2.82 | 95 10^3/M/min | 4.58 | 107 10^3/M/min | – | – | – | – | – | – | – | –
4 | C/C=C/C(=O)NCC(=O)N1CCN(C(=O)C23CC4CC(CC(C4)C2)C3)CC1 | – | 6.7 10^3/M/min | 4.21 | 8.3 10^3/M/min | – | – | – | – | – | – | – | –
5 | C=C(Br)C(=O)NCC(=O)N1CCN(C(=O)C23CC4CC(CC(C4)C2)C3)CC1 | 4.69 | 2320 10^3/M/min | 5.71 | 2410 10^3/M/min | – | – | – | 0.497 | – | 0.018 | – | –
6 | C=C(F)C(=O)NCC(=O)N1CCN(C(=O)C23CC4CC(CC(C4)C2)C3)CC1 | 1.17 | 28.5 10^3/M/min | 4.42 | 30.4 10^3/M/min | – | – | – | – | – | – | – | –
7 | O=C(NCC(=O)N1CCN(C(=O)C23CC4CC(CC(C4)C2)C3)CC1)C(F)Cl (configuration not stated) | 1.57 | 16 10^3/M/min | 4.05 | 17.8 10^3/M/min | – | – | – | – | – | – | – | –
8 | C#CC(=O)NCC(=O)N1CCN(C(=O)C23CC4CC(CC(C4)C2)C3)CC1 | 6.83 | 87.7 10^3/M/min | 4.15 | 97.5 10^3/M/min | – | – | – | – | – | – | – | –
9 | CC(=O)C(=O)NCC(=O)N1CCN(C(=O)C23CC4CC(CC(C4)C2)C3)CC1 | – | – | – | – | – | – | – | – | – | – | – | 3.81
10 | C=C(C(=O)NCC(=O)N1CCN(C(=O)C23CC4CC(CC(C4)C2)C3)CC1)C(F)(F)F | 5.22 | 209 10^3/M/min | 4.51 | 171 10^3/M/min | – | – | – | – | – | – | – | –
11 | C[S+]([O-])CCCCN=C=S (configuration not stated) [SULFORAPHANE] | 0.27 | – | 3.44 | – | – | – | – | – | – | – | – | –
